This is a sample that favours compounds with a hit; in the whole collection about 3.8% have one here.
KCNQ1 inh: inhibitors of human KCNQ1 channel, primary screen, cell-based, thallium flux, high-throughput; actives 1.3% (n = 310,000); CHO-K1 KCNQ1, FluxOR thallium flux fluorescence; stronger effect = higher value; Potassium voltage-gated channel subfamily KQT member 1 (Homo sapiens), P51787; B-score at 10 µM;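 active = compounds whose thallium flux B-score, printed positive for inhibition, exceeds three library SD while starting fluorescence stays within three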;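 also: channel opened by potassium depolarization with thallium stimulus after 20 min compound exposure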
KCNQ1 pot: potentiators or activators of KCNQ1 channel, primary screen, cell-based, thallium flux, high-throughput; Potassium voltage-gated channel subfamily KQT member 1 (Homo sapiens), P51787; AID 2648, 2010; B-score at 10 µM; CHO-K1 KCNQ1, thallium flux FluxOR fluorescence; stronger effect = higher value; actives 0.35% (n = 310,000);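 active = fluorescence ratio B-score, a plate-corrected score, at least three library SD, with initial intensity B-score within 5 SD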
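System: Stable KCNQ1 CHO-K1 line | Incubation: 90 min dye loading and 20 min compound exposure, both at room temperature | Measure: Ratio B score | Medium: Assay buffer for compound exposure, DMSO matched across wells | Compound dosing: Single-concentration screen | Probe or stimulus: K+/Tl+ depolarizing stimulus | Measured by: Kinetic FluxOR fluorescence, 10 s baseline plus 110 s post-stimulus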
hERG protect: hERG rescue from dofetilide block, primary screen, cell-based, CHO-hERG, FluxOR thallium flux, dofetilide IC70. dofetilide IC70 present. activation (rescue from dofetilide block), less the hit threshold, % at 10 µM. Voltage-gated inwardly rectifying potassium channel KCNH2 (Homo sapiens), Q12809. actives 0.51% (n = 310,000). AID 1511, 2009;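 active = activation above the mean of controls blocked by dofetilide plus 5 SD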;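 also: thallium influx through hERG after potassium depolarization seen as dye fluorescence rise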
KCNK3 inh: human KCNK3 channel inhibitors, primary screen, CHO cells, FluxOR thallium flux, B-score | FluxOR fluorescence; stronger effect = lower value | AID 602410, 2012 | Potassium channel subfamily K member 3 (Homo sapiens), O14649 | B-score at 10 µM | actives 0.84% (n = 340,000);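 active = B-score under library mean minus 4 SD, starting fluorescence ratio at most library mean plus 5 SD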;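 also: more negative B-score means stronger inhibition of thallium flux through KCNK3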
Target sequence (O14649 whole entry, looked up): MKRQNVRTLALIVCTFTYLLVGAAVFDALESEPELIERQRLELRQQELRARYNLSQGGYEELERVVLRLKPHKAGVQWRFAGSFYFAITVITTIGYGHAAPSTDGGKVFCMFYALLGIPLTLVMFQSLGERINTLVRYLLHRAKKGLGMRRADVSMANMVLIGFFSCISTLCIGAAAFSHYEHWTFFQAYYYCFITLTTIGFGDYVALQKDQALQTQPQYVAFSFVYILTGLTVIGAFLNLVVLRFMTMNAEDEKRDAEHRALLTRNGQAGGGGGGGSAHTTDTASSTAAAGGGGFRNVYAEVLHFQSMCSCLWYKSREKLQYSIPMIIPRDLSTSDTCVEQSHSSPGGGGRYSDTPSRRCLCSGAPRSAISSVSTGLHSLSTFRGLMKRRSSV
Kir21 inh: inhibitors of mouse Kir2.1 inward-rectifier potassium channel | HEK293-Kir2.1, FluxOR thallium flux fluorescence; stronger effect = lower value | actives 0.85% (n = 310,000) | B-score at 10 µM;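 active = fluorescence ratio B-score at or below minus 3 SD of library scores, with starting-brightness B-score within 2 SD, cut at about -4.2 in these data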;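 also: channel flux triggered by added potassium and thallium sulfate stimulus; B-score of peak minus minimum fluorescence over baseline after thallium stimulus; more negative B-score means stronger Kir2.1 block with less thallium influx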
KCNK9 inh: KCNK9 potassium channel inhibitors, primary screen, HEK293 cells, thallium flux; Potassium channel subfamily K member 9 (Homo sapiens), Q9NPC2; FluxOR thallium flux fluorescence; stronger effect = lower value; B-score at 10 µM; actives 1.2% (n = 310,000); AID 488922, 2010;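 active = ratio B-score over 3 SD below the library mean, with starting fluorescence within 5 SD of its mean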;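 also: negative B-score means less thallium flux so channel inhibition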
KCNK9 inh conf: KCNK9 potassium channel inhibitors, confirmation, HEK293 cells, thallium flux, duplicate | shares compounds with KCNK9 inh | FluxOR thallium flux fluorescence | inhibition, % at 10 µM | actives 43% (n = 4,900);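 active = thallium signal inhibited by more than 5 SD of the compound-free buffer control wells, on both duplicate plates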;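 also: 0% = assay buffer control wells without compound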
Kir21 sel: mouse Kir2.1 channel inhibition, confirmation, selectivity assay for KCNK9 modulator project, cell-based, HEK293, thallium flux. Kir2.1 cells, FluxOR thallium flux fluorescence. actives 4% (n = 4,900). AID 492993, 2010. inhibition, % at 10 µM. shares compounds with KCNK9 inh;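 active = thallium signal drop more than 5 SD beyond the mean of the no-compound control wells, seen in both duplicate plates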;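 also: signal is fluorescence rise after thallium addition divided by baseline fluorescence; plate controls were assay buffer only for no effect and full block by chlorpromazine control for full effect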
KCNK9 uninduced: thallium flux in non-induced HEK293 cells, confirmation, counter-screen for KCNK9 inhibitor project, cell-based, second counter screen, non-induced KCNK9-HEK293 | FluxOR thallium flux | shares compounds with KCNK9 inh | actives 40% (n = 4,900) | inhibition, % at 10 µM;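 active = thallium signal drop beyond 5 SD of the untreated control mean, on both duplicate plates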;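 also: plate controls were buffer only IC0 wells for no effect and SID17386958 at its maximal inhibitory level for full effect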
* marks the source's active call; other numbers are inactive results; i = inactive; / = no result shown.

SMILES	KCNQ1 inh	KCNQ1 pot	hERG protect	KCNK3 inh	Kir21 inh	KCNK9 inh	KCNK9 inh conf	Kir21 sel	KCNK9 uninduced
COc1ccc(C(=O)CSc2ccc(-c3ccc(C)cc3)nn2)cc1	i	i	-4	i	0.76	i	i	i	i
COc1ccc([C@H]2CC(=O)C=C(c3ccc(OC)c(F)c3)C2)cc1	/	/	/	i	/	/	/	/	/
CC(C)c1ccccc1-n1c(SCc2cc(=O)oc3ccc4ccccc4c23)nnc1-c1cccnc1	i	i	-17	i	-1.7	-11*	50%*	i	i
N#CCCSc1nc(N2CCOCC2)c2c(c1C#N)CCCC2	i	i	-16	i	-0.86	i	/	/	/
COc1ccc(COc2ccsc2C(=O)Nc2ccc(Cl)cc2)cc1	i	i	-11	i	-0.28	-9*	44%*	i	26%*
Cc1nn(-c2ccccc2)c2nc(C(F)(F)F)[nH]c(=O)c12	i	i	-1	i	1.3	i	/	/	/
Cc1cc(C)cc(C(=O)NCCC(=O)NCc2cc(=O)n(C)c(=O)n2C)c1	i	i	-6	i	-0.12	i	/	/	/
CCN(CCO)Cc1csc2cc(C)ccc12	i	i	-6	i	0.83	i	/	/	/
COC(=O)c1sccc1NC(=S)N1CCCCC1C (centres undefined)	i	i	-14	i	0.04	i	i	i	i
COc1ccc(N2C(=O)/C(=C\c3ccco3)N=C2SCC(=O)NC(C)C)cc1Cl	i	i	-5	i	-1.2	-12*	78%*	i	36%*
COc1cccc(CC2(CO)CCCN(Cc3ccc(OC)c(C)c3OC)C2)c1 (centres undefined)	i	i	-14	i	-0.9	i	i	i	i
CCOC(=O)COc1nc(-c2ccco2)cc(-c2ccco2)c1C#N	i	i	-2	i	-0.94	-10*	67%*	i	36%*
O=C(CCSc1ccc(Cl)cc1)N1CCCCCC1	i	i	-7	i	-1.2	i	i	i	i
CCOc1ccccc1NC(=O)NCc1ccccn1	i	i	-12	i	-0.74	i	/	/	/
CCOc1cc(S(=O)(=O)NCCc2cccc(C)c2)c(OCC)cc1-n1cnnn1	i	i	-3	i	-3.5	i	/	/	/
COc1ccc(NC(=O)CN(C)Cc2cccs2)cc1Cl	i	i	-12	-11*	-1.5	-13*	32%*	i	33%*
CCOC(=O)C(Cc1ccccc1)NC(C)=O (centres undefined)	i	i	-3	i	2.1	i	/	/	/
COC(=O)CSc1nc2c(c(-c3ccc(C)o3)c1C#N)CCCC2	i	i	-3	i	0.01	i	/	/	/
COc1ccc(-c2nc3ccccc3nc2-c2ccc(OC)c(OC)c2)cc1OC	i	i	-6	i	0.04	i	/	/	/
Clc1cccc(C2CCN(Cc3nc(CC4CC4)no3)C2)c1 (centres undefined)	i	i	-9	i	-2.2	i	i	i	i
O=C(O)c1ccccc1C(=O)N1N=C(c2ccccc2)CC1c1ccccc1O (centres undefined)	i	i	-10	i	0.02	-8.3*	42%*	i	i
CCCCCCCSc1ncnc2[nH]ncc12	/	/	/	i	/	/	/	/	/
Nc1[nH]ncc1-c1ccc(F)cc1	i	i	-7	i	-0.29	i	/	/	/
COc1ccc(O[C@@H]2O[C@H](COC(C)=O)[C@@H](OC(C)=O)[C@H](OC(C)=O)[C@H]2NC(C)=O)cc1	i	i	-2	i	-0.01	i	/	/	/
O=C(Nc1ccccc1)OC1CCCCc2cccnc21 (centres undefined)	i	i	-10	i	-1.3	i	i	i	28%*
SMILES	KCNQ1 inh	KCNQ1 pot	hERG protect	KCNK3 inh	Kir21 inh	KCNK9 inh	KCNK9 inh conf	Kir21 sel	KCNK9 uninduced
COCCn1c(=NC(=O)C2COc3ccccc3O2)sc2cc(S(N)(=O)=O)ccc21 (centres undefined)	i	i	-10	i	1.6	i	/	/	/
COc1ccc(/C=N/Nc2nc(-c3ccc(Cl)cc3)cc(C(F)(F)F)n2)cc1OC	6*	i	-10	i	0.06	i	i	i	i
CC(C)CCC(C)N=Cc1c(O)n(Cc2ccccc2)c(=O)c2ccccc12 (centres undefined)	i	i	-6	i	0.82	-13*	74%*	i	44%*
Cc1ccccc1NC(=O)c1sc2nc3c(c(-c4ccco4)c2c1N)CCC3	i	i	-12	i	-0.43	-8.1*	30%*	i	26%*
CCN(CC)C(=O)CSc1nc(N)c(C#N)c(-c2cccs2)c1C#N	i	i	3	i	0.65	i	/	/	/
CN(C)c1nc(SCc2ccc(Cl)cc2)nc2c1CCCC2	i	i	-10	i	1.8	-9.9*	34%*	i	56%*
C=CCn1c(COc2ccc3c(c2)CCCC3)nnc1SCC(=O)Nc1cccc(SC)c1	9*	i	-10	i	-0.01	i	i	i	30%*
Clc1cccc(Cl)c1C[n+]1ccc2ccccc2c1	i	i	-6	i	0.82	i	/	/	/
CCOC(=O)c1cnn(-c2ccccc2)c1-n1cccc1C(=O)C(=O)Nc1ccccc1C(F)(F)F	i	i	-3	i	1.6	-14*	43%*	i	54%*
Cc1cc(Cl)ccc1NC(=O)CCC(=O)N/N=C/c1cc([N+](=O)[O-])ccc1O	i	i	-10	i	1.7	i	/	/	/

Screening data deposited in PubChem by Johns Hopkins Ion Channel Center.
